These results are taken from publication PMC7105043 (Journal of the Chinese Medical Association, 2017).

Values after ≈ are worked out from the molar mass of the structure shown.

Series [1] concerns pandemic influenza A (H1N1) virus (A/California/07/2009). In words: microbe, parasite or virus in culture. The format is cell-based.
The test system of a further series is A549 cells. Put plainly: XTT cytotoxicity assay. The format is cell-based, human. Conditions: XTT, 3 days; method says A549 cells, Table 1 says MDCK cells. Summed up:
(§1)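 Test compound serially diluted in complete MEM (10% heat-inactivated FBS) and added to A549 cells seeded at 1 × 10^4 cells/well and pre-incubated 24 h. Cells exposed 3 days at 35 °C, 5% CO2, then XTT reagent for 4 h. Absorbance read at 450 nm, reference 620 nm. Viability relative to untreated control (100%). Triplicate wells, at least three independent runs.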
(Tetrazolium assays rely on reduction of a dye to a coloured formazan, in cell work by metabolically active cells.)

Series [2] relates to pandemic influenza A (H1N1) virus. Format: cell-based.
For series [3] the test system is unchanged. The format is cell-based. This is another data set of the same source.
Series [4] shares this test system. Format: cell-based. This is another data set of the same source.
The nature of another series: XTT cytotoxicity assay. The format is cell-based, human. The conditions noted are these: dog, MDCK cells. The essentials: as §1
Series [5] relates to H1N1 A/Puerto Rico/8/34-NS116-GFP. The conditions noted are these: ref 25 (Theisen et al); cited from earlier work.
For series [6] the following is noted: ref 25 (Theisen et al); cited from earlier work.

Consider `O.Oc1cc(O)c2c(c1)O[C@H](c1ccc(O)c(O)c1)[C@@H](O)C2` [catechin], for which the “Plaque inhibition (EC50)” value in series [1] stood at 18.4 ± 0.7 µg/mL. Moreover, in series [1] (25 μg/mL), the “reduction of viral production (plaque assay)” value is on record as “approximately 50%”. Further, in the series on A549 cells, the “XTT cytoxicity (CC50)” value is more than 100 µg/mL. For the same molecule, in series [2], the “EC50 (XTT viability of infected cells, Fig. 1)” value was 10 to 25 µg/mL and the “protective effect against virus infection (cell viability)” value is “protective effects”. Further, in series [3], the “inhibition of viral RNA synthesis (qRT-PCR)” value is given as “significant inhibition”. Besides, the “green fluorescence (viral glycoprotein foci)” value in series [4] is on record as “decreased in a dose-dependent manner”.

Consider `O=C(O)c1cc(O)c(O)c(O)c1` [gallic acid], for which, in series [1] (2.5 μg/mL), the “reduction of viral production (plaque assay)” value is “approximately 50%”. The EC50 in series [1] (Influenza A virus, H1N1, 72 h, read-out: Plaque inhibition (EC50)) was 2.6 ± 0.07 µg/mL (≈ 15.3 µM); in series [5], 50.8 µM. In addition, in “XTT cytotoxicity assay”, the CC50 at 3 days was found to be 22.1 ± 0.6 µg/mL (≈ 130 µM). The “protective effect against virus infection (cell viability)” value in series [2] is recorded as “protective effects”. Also, the “inhibition of viral RNA synthesis (qRT-PCR)” value in series [3] is reported as “significant inhibition”. For the same molecule, the “green fluorescence (viral glycoprotein foci)” value in series [4] is on record as “decreased in a dose-dependent manner”. In addition, the CC50 in series [6] was 770 µM.

For `O=c1c(O)c(-c2ccc(O)cc2)oc2cc(O)cc(O)c12` [kaempferol], the CC50 at 3 days in the series “XTT cytotoxicity assay” is more than 100 µg/mL.

Take `O=c1c(O)c(-c2ccc(O)c(O)c2)oc2cc(O)cc(O)c12` [quercetin hydrate]: the CC50 at 3 days in the series “XTT cytotoxicity assay” is more than 100 µg/mL.

Turning to `C[C@@H]1O[C@@H](OC[C@H]2O[C@@H](Oc3c(-c4ccc(O)c(O)c4)oc4cc(O)cc(O)c4c3=O)[C@H](O)[C@@H](O)[C@@H]2O)[C@H](O)[C@H](O)[C@H]1O` [rutintrihydrate, rutin trihydrate], the CC50 at 3 days in the series “XTT cytotoxicity assay” is more than 100 µg/mL.

For orientation: EC50 means the concentration needed to bring the measured effect to its halfway point.
